Our source for the Activity values is ChEMBL document CHEMBL1145471, “Small molecule regulators of autophagy identified by an image-based high-throughput screen” (Proc Natl Acad Sci U S A, 2007).

Holding throughout (assay type): functional
The subject of assay [1] is H4. Description: Induction of light chain 3-GFP level in human H4 cells at 0.4 uM after 24 hrs by high throughput fluorescence microscopy relative to control. The essentials: (§1)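 H4 cells stably expressing LC3-GFP, kept in DMEM/10% FBS at 37°C, 5% CO2, were seeded in 96-well plates and exposed to compound for 24 h. Cells were then fixed in 4% paraformaldehyde and stained with 3 μg/ml DAPI. Automated fluorescence microscopy scored the number, size and intensity of LC3-GFP spots. Values are percent of DMSO wells, in triplicate, mean ± SD. Rapamycin served as positive control.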

For assay [2], the system named is H4. As to the kind of experiment: Increase in light chain 3-GFP+ autophagosome vesicle area per cell in human H4 cells at 0.4 uM after 24 hrs by high throughput fluorescence microscopy relative to control. Summed up:
(§2)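 H4 cells stably expressing LC3-GFP, seeded in 96-well plates and exposed to compound for 24 h; fixed in 4% paraformaldehyde, nuclei stained with 3 μg/ml DAPI. Automated fluorescence microscopy scored number, size and intensity of LC3-GFP spots; values expressed relative to DMSO-treated wells, rapamycin positive control. Triplicate wells, mean ± SD; experiments repeated three times.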

Assay [3] concerns H4. Description: Increase in light chain 3-GFP+ autophagosome vesicle number per cell in human H4 cells at 0.4 uM after 24 hrs by high throughput fluorescence microscopy relative to control. Summed up: as §2
Assay [4] deals with H4. Description: Increase in light chain 3-GFP+ autophagosome vesicle intensity per cell in human H4 cells at 0.4 uM after 24 hrs by high throughput fluorescence microscopy relative to control. The essentials:
as §2

Assay [5] has as its system H4. Description: Increase in light chain 3-GFP+ autophagosome vesicle intensity per cell in human H4 cells at 4.9 uM after 24 hrs by high throughput fluorescence microscopy relative to control. Summed up:
as §2

Assay [6] relates to H4. Description: Increase in light chain 3-GFP+ autophagosome vesicle area per cell in human H4 cells at 4.9 uM after 24 hrs by high throughput fluorescence microscopy relative to control. The essentials:
as §2

The subject of assay [7] is H4. Description: Induction of light chain 3-GFP level in human H4 cells at 4.9 uM after 24 hrs by high throughput fluorescence microscopy relative to control. The essentials: as §1
The test system of assay [8] is H4. Description: Increase in light chain 3-GFP+ autophagosome vesicle number per cell in human H4 cells at 4.9 uM after 24 hrs by high throughput fluorescence microscopy relative to control. The essentials: as §1
For assay [9], the system named is H4. As to the kind of experiment: Induction of light chain 3-GFP level in human H4 cells at 5.0 uM after 24 hrs by high throughput fluorescence microscopy relative to control. Summed up: as §1
The subject of assay [10] is H4. Description: Decrease in FYVE-RFP+ vesicle intensity per cell in human H4 cells after 8 hrs relative to control. On the set-up: concentration or dose not given beside the values. Summed up:
(§3)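 H4 cells stably expressing FYVE-RFP (H4-FYVE), grown in DMEM with 10% FBS, penicillin/streptomycin and 2 mM L-glutamine at 37°C, 5% CO2, seeded in 96-well plates and exposed to compound. Fixed in 4% paraformaldehyde, nuclei stained with 3 μg/ml DAPI, FYVE-RFP+ vesicles quantified by high-throughput fluorescence microscopy against DMSO control. Triplicate wells, mean ± SD.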

Assay [11] has as its system H4. Description: Increase in long-lived protein degradation in human H4 cells after 2 hrs relative to control. On the set-up: concentration or dose not given beside the values.
For assay [12], the system named is H4. As to the kind of experiment: Increase in long-lived protein degradation in human H4 cells after 4 hrs relative to control. Set-up: concentration or dose not given beside the values.
The test system of assay [13] is H4. Description: Increase in long-lived protein degradation in human H4 cells after 24 hrs relative to control. Set-up: concentration or dose not given beside the values.
Assay [14] relates to H4. As to the kind of experiment: Increase in light chain 3-GFP+ autophagosome vesicle area per cell in human H4 cells at 5.0 uM after 24 hrs by high throughput fluorescence microscopy relative to control. The essentials:
(§4)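 H4 cells stably expressing LC3-GFP, seeded in 96-well plates and exposed to compound for 24 h; screening concentrations were 3–12 μM, with rapamycin 0.22 μM and bafilomycin A1 0.40 μM. Cells fixed in 4% paraformaldehyde and stained with 3 μg/ml DAPI. Number, size and intensity of LC3-GFP spots measured by high-throughput fluorescence microscopy and expressed as percent of DMSO-treated wells. Rapamycin was the positive control. Triplicate wells, mean ± SD; experiments repeated three times.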

In assay [15] the test system is H4. As to the kind of experiment: Increase in long-lived protein degradation in human H4 cells after 1 hr relative to control. On the set-up: concentration or dose not given beside the values.
The test system of assay [16] is H4. Description: Decrease in FYVE-RFP+ vesicle intensity per cell in human H4 cells after 4 hrs relative to control. Set-up: concentration or dose not given beside the values. Summed up:
as §3

Assay [17] relates to H4. Description: Increase in light chain 3-GFP+ autophagosome vesicle intensity per cell in human H4 cells at 5.0 uM after 24 hrs by high throughput fluorescence microscopy relative to control. Summed up:
(§5)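 H4 cells stably expressing LC3-GFP were grown in DMEM with 10% FBS and 2 mM L-glutamine at 37°C, 5% CO2. They were exposed to each compound for 24 h, with DMSO as negative and rapamycin as positive control. Cells were then fixed in 4% paraformaldehyde and stained with 3 μg/ml DAPI. High-throughput fluorescence imaging scored LC3-GFP spot number, size and intensity, expressed relative to DMSO. Mean ± SD of triplicates; experiments repeated three times.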

Assay [18] concerns H4. As to the kind of experiment: Decrease in FYVE-RFP+ vesicle intensity per cell in human H4 cells after 2 hrs relative to control. On the set-up: concentration or dose not given beside the values. The essentials:
as §3

The test system of assay [19] is H4. As to the kind of experiment: Increase in light chain 3-GFP+ autophagosome vesicle number per cell in human H4 cells at 5.0 uM after 24 hrs by high throughput fluorescence microscopy relative to control. Summed up: as §5
Assay [20] has as its system H4. Description: Increase in light chain 3-GFP+ autophagosome vesicle area per cell in human H4 cells at 7.6 uM after 24 hrs by high throughput fluorescence microscopy relative to control. Summed up: as §4
Assay [21] relates to H4. As to the kind of experiment: Increase in light chain 3-GFP+ autophagosome vesicle number per cell in human H4 cells at 7.6 uM after 24 hrs by high throughput fluorescence microscopy relative to control. Summed up: as §5
The subject of assay [22] is H4. As to the kind of experiment: Induction of light chain 3-GFP level in human H4 cells at 7.6 uM after 24 hrs by high throughput fluorescence microscopy relative to control. The essentials:
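H4 cells stably expressing LC3-GFP, grown in DMEM with 10% FBS, penicillin/streptomycin and 2 mM L-glutamine at 37°C, 5% CO2. Cells were seeded in 96-well plates and exposed to library compounds at 3–12 μM for 24 h, then fixed in 4% paraformaldehyde and stained with 3 μg/ml DAPI. LC3-GFP spot number, size and intensity were measured by high-throughput fluorescence microscopy and expressed relative to DMSO. Triplicates, mean ± SD.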

Assay [23] has as its system H4. As to the kind of experiment: Increase in light chain 3-GFP+ autophagosome vesicle intensity per cell in human H4 cells at 7.6 uM after 24 hrs by high throughput fluorescence microscopy relative to control. The essentials:
as §5

Take `CO/C1=C\C(C)=C\[C@@H](C)[C@@H](O)[C@@H](C)C/C(C)=C/C=C/[C@H](OC)[C@@H]([C@@H](C)[C@@H](O)[C@H](C)[C@@]2(O)C[C@@H](O)[C@H](C)[C@@H](C(C)C)O2)OC1=O` [BAFILOMYCIN A1]: the Activity is given as 71.96% in the assay with H4 [1], 1608.62% in the assay on H4 [2], 691.15% with H4 [3] and 4027.54% in the assay on H4 [4].
`C=C1[C@@H](C)[C@H]2[C@H](Cc3ccccc3)NC(=O)[C@]23[C@H](OC(C)=O)/C=C/[C@@](C)(O)C(=O)[C@@H](C)C/C=C/[C@H]3[C@@H]1O` [CYTOCHALASIN D]: the Activity with H4 [5] turned out to be 378.77%; in the assay with H4 [6], 306.27%; with H4 [7], 71.84%; with H4 [8] it was 258.44%.
For `OCCN(CCO)c1nc(N2CCCCC2)c2nc(N(CCO)CCO)nc(N3CCCCC3)c2n1` [DIPYRIDAMOLE], the Activity with H4 [9] is on record as 158.96%; in the assay with H4 [10] it was 32.54%; in the assay with H4 [11] it was 79.22%; in the assay with H4 [12] it was 81.07%; with H4 [13], 79.08%; in the assay on H4 [14], 199.02%. For the same compound, the Activity in the assay on H4 [15] turned out to be 82.64%; in the assay with H4 [16], 30.25%; with H4 [17], 213.63%; with H4 [18] it was 32.22%; in the assay on H4 [19], 170.2%.
For `Oc1ccc(-c2nc(-c3ccc(F)cc3)c(-c3ccncc3)[nH]2)cc1` [SB-202190], the Activity with H4 [20] was found to be 160.87%; in the assay with H4 [21] it was 151.97%; in the assay on H4 [22], 91.14%; with H4 [23], 169.71%.
